# Screening results as filed in PubChem BioAssay.
# RAM inhibit: inhibitors of the yeast RAM network; 190,000 tested, 1.8% active; inhibition, % at 50 µM; S. cerevisiae dse1pr::URA3 reporter, 5-FOA growth OD615, 2 d; analog-sensitive cbk1-as2 kinase mutant strain;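 active = inhibition above a set limit, 3 SD over mean compound inhibition, cut at about 8.4% in these data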;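 note: 0% = DMSO-only wells with no growth and 100% = 10 µM 1-NA-PP1 full growth; inhibition rescues growth on 5-FOA so higher OD means more RAM inhibition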
# Yeast lifespan up: yeast lifespan extension. S. cerevisiae growth with nicotinamide, OD615; deaD strain in restrictive glucose medium. 130,000 tested, 0.68% active. AID 775. inhibition of the nicotinamide effect, % at 10 µM;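 active = inhibition above a set limit, placed 3 SD over the median of all compounds, cut at about 26% in these data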;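 note: 0% = nicotinamide-treated wells and 100% = cells grown without nicotinamide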
#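 Assay system: DeaD-strain S. cerevisiae. Medium: CSMM-D glucose medium, restrictive. Reagent: nicotinamide, 1.5 mM, co-present with compound. Compound: 10 µM single point, 0.25% DMSO. Schedule: culture preincubation 4 h, compound exposure 48 h, both 30 °C. Detection: absorbance at 615 nm.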
# BB579 growth dn: chemicals that inhibit yeast BB579 growth in restrictive medium (lifespan-shortening candidates). S. cerevisiae BB579 growth, OD615, 48 h. inhibition, % at 10 µM. 140,000 tested, 0.51% active;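 active = inhibition above a set limit, 3 SD over the mean compound inhibition, cut at about 44% in these data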
#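 Detection: OD615 turbidity measurement; Material: Saccharomyces cerevisiae DeaD strain BB579, replicative lifespan model yeast; Timing: 48 h exposure, 30 °C; Doses: single 10 µM dose; Medium: CSMM-D restrictive synthetic medium containing dextrose (glucose); Controls: amphotericin B at 10 µg/mL as positive control.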
# An asterisk follows results filed as active; . = no result given. Sampled rows, rich in hits. Any-hit rate of the full collection: about 2.6%.
SMILES,RAM inhibit,Yeast lifespan up,BB579 growth dn
CCN(CC)C(=O)Cn1cc(C(=O)C(=O)N2CC=C(c3ccccc3)CC2)c2ccccc21,2,.,.
COc1ccc(/C=C(\C#N)C(=O)N2CCOCC2)cc1Br,2,48*,-14
COc1ccc(C(C(=O)NCC2CCCO2)N(C(=O)CNC(=O)c2cccs2)c2ccccc2C)cc1OC (stereo unspecified),1,.,.
Cc1ccc2[nH]c3c(c2c1)CCN1C(=O)OC(C)(C)C31C (stereo unspecified),0,.,.
CC1CCCCN1C(=O)Cn1cc(/C=C2/C(=O)Nc3ccccc32)c2ccccc21 (stereo unspecified),9.4*,-5,-21
Cc1ccc(S(=O)(=O)NC(=O)CSc2nc3ccccc3s2)cc1,2,-18,-15
O=C(CCN1CCN(c2ccccc2)CC1)NNC(=S)Nc1ccccc1Cl,0,.,.
COc1ccc2c(c1)C=C([C@@H]1C[C@H]3CN(c4ccccc4)C(=O)[C@]34CCCN14)CO2,2,.,.
O=C(COc1ccc(Cl)cc1Cl)Nc1ccccc1NS(=O)(=O)c1cccs1,3,.,.
O=C(Cc1ccccc1)NCCc1cn2ccsc2n1,0,2,49*
S=C(NC1CC2CCC1C2)N1CCN(c2cccc(Cl)c2)CC1 (stereo unspecified),4,.,.
CCCCN(C(=N)N1CCCCC1)c1nc(C)c([N+](=O)[O-])c(=O)[nH]1,0,4,-26
Cc1ccc(S(=O)(=O)NCCc2nnc3ccc(SCC(=O)Nc4nc5ccccc5s4)nn23)cc1,10*,0,-12
CN(Cc1ccccc1)C(=O)COC(=O)c1ccccc1NS(=O)(=O)c1cccc(N)c1,2,-2,-27
CCCCCCN(C(=O)CCCCCN1C(=O)NC(c2ccc(Cl)cc2)C(C(=O)OCc2ccccc2)=C1C)C(C(=O)NCCCC)c1ccc(OCC(=O)OC)c(C(=O)OC)c1 (stereo unspecified),10*,6,-42
COc1ccc(NC(=S)N2CCN(CCN=CC3=C(O)CC(c4ccccc4)CC3=O)CC2)cc1 (stereo unspecified),0,50*,-35
O=C(Nc1ccc(C(F)(F)F)cc1)c1cc(S(=O)(=O)NCC2COc3ccccc3O2)ccc1F (stereo unspecified),8.4*,4,-16
O=[N+]([O-])c1cc(Br)cc(/C=N/n2cnnc2)c1O,-1,.,.
O=C1/C(=N/n2cnnc2)c2ccccc2N1Cc1ccccc1,3,39*,-42
Cc1ccnc(SCc2cc(=O)c(OC(=O)c3ccc(Br)o3)co2)n1,3,25,5
Cc1ccc(OCCNC(=O)c2cc(C(=O)NCCOc3ccc(C)cc3)cc([N+](=O)[O-])c2)cc1,8.9*,6,-64
CCN1C(=O)C2(C(C#N)=C(N)Oc3c2c(C)nn3-c2ccccc2)c2ccccc21 (stereo unspecified),2,-5,-20
Cc1c(C(=O)O)cccc1-c1ccc(/C=N/Nc2ccc(Br)cc2)o1,2,-6,44*
CCOc1ccc(NC(=O)CC2C(=O)N(C)C(=S)N2CCCc2ccccc2)cc1 (stereo unspecified),6,13,7
COc1nc(Cl)cn(-c2ccc(C)cc2)c1=O,0,10,-18
SMILES,RAM inhibit,Yeast lifespan up,BB579 growth dn
CCc1ccc(OCCOCC(O)CNC2CCCC2)cc1 (stereo unspecified),2,.,.
COc1ccc(C(=O)Nc2ccc(OCc3ccccc3)cc2)cc1[N+](=O)[O-],1,60*,9
CCSc1ccccc1C(=O)N1CCCC1,0,-11,-14
CCN(CC)c1nc(-c2ccccc2)nc2c1sc(=S)n2CC,9.8*,.,.
CC(C)OC(=O)/C(=C/c1ccc2c(c1)c1ccccc1n2C)NC(=O)c1ccccc1,6,4,-15
NS(=O)(=O)c1cccc(NS(=O)(=O)c2ccc(/C=C/C(=O)OCC(=O)c3ccccc3)cc2)c1,3,.,.
CCOC(=O)CC(NC(=O)Cn1nnc(-c2ccccc2Cl)n1)c1ccc(OC)cc1 (stereo unspecified),6,.,.
CN(C)c1nc(N(C)C)nc(N(C#N)CCOc2ccccc2)n1,9.8*,.,-46
COc1ccccc1CNC(=O)c1nn(-c2ccc(C)cc2)c(=O)c2c1c1ccccc1n2C,9.4*,6,-21
Cc1ccc(NCc2nnc(SCC(=O)N3c4ccccc4Sc4ccccc43)o2)c(C)c1,6,3,-33
N#CC1=C(N)Oc2ccc3ccc(O)cc3c2C1c1ccsc1 (stereo unspecified),4,0,-19
N#Cc1c(NC(=O)C2CC(Cl)=CCC2C(=O)O)sc2c1CCCC2 (stereo unspecified),0,.,.
Cc1ccccc1S(=O)(=O)Oc1ccccc1C(=O)Oc1ccccc1,8,-13,-12
CC(OC(=O)Cc1coc2ccc3ccccc3c12)C(=O)Nc1ncc(Cl)cc1Cl (stereo unspecified),4,0,-1
Cc1cc(C)n(/N=C/c2cc([N+](=O)[O-])ccc2O)c(=O)c1,-1,.,.
O=C(CSc1nnc(-c2ccncc2)n1-c1ccccc1)Nc1ccc(C(=O)O)cc1,1,.,.
O=C1CC(c2cccc(Cl)c2)CC(O)=C1C=Nc1cccc(Cl)c1 (stereo unspecified),6,29*,-40
Cc1cc(C)nc(SCc2cc(=O)c(OC(=O)c3ccc(S(=O)(=O)N(C)C)cc3)co2)n1,-1,-5,-18
O=C1c2nccnc2C(=O)N1c1ccc(C(F)(F)F)cc1,1,.,.
CN(C)c1ccc(NC(=O)c2sc(SCC(=O)Nc3ccc(Br)cc3)nc2N)cc1,8.7*,0,-43
CC(=NCCc1c(C)[nH]c2ccc(OC(F)(F)F)cc12)C1=C(O)CC(c2ccccc2)CC1=O (stereo unspecified),5,.,.
N#C/C(=C\Nc1ccccc1O)c1nc2ccccc2o1,6,-6,0
CCC(C)NCCOCCOc1ccc(Br)cc1 (stereo unspecified),1,.,.
